Data as given in ChEMBL document CHEMBL1156682, “Synthesis and antioxidant activity evaluation of new hexahydropyrimido[5,4-c]quinoline-2,5-diones and 2-thioxohexahydropyrimido[5,4-c]quinoline-5-ones obtained by Biginelli reaction in two steps” (Eur J Med Chem, 2008).

How the values were obtained:
Type in all cases: functional
[1] = test system: Radical scavenging activity; assay: Antioxidant activity assessed as DPPH radical scavenging activity at 50 uM/L after 2 hrs
Procedure, shortened: (§1)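 DPPH radical scavenging read as absorbance at 517 nm. %RSA = [(A_DPPH − A_S)/A_DPPH] × 100, where A_S is absorbance with compound added at a given level and A_DPPH is absorbance of DPPH solution alone. Mean of three independent samples per compound.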

[2] = test system: Radical scavenging activity; assay: Antioxidant activity assessed as DPPH radical scavenging activity at 100 uM/L after 2 hrs; procedure, shortened: as §1
[3] = test system: Radical scavenging activity; assay: Antioxidant activity assessed as DPPH radical scavenging activity at 150 uM/L after 2 hrs; procedure, shortened: as §1
[4] = test system: Radical scavenging activity; assay: Antioxidant activity assessed as DPPH radical scavenging activity at 200 uM/L after 2 hrs; procedure, shortened: as §1
[5] = test system: Radical scavenging activity; assay: Antioxidant activity assessed as DPPH radical scavenging activity at 250 uM/L after 2 hrs; procedure, shortened: as §1
[6] = Antioxidant activity assessed as hydroxyl radical scavenging activity at 20 uM/L after 2 hrs
Procedure, shortened: (§2)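 Hydroxyl radical scavenging by benzoic acid hydroxylation, with OH· generated by Fenton reaction. Sample was mixed with phosphate buffer (pH 7.4, 0.1 mol), then H2O2 solution (10 mmol) was added, and the mixture was incubated at 37 °C for 2 h. Fluorescence of the hydroxylated benzoic acid was read at excitation 305 nm, emission 407 nm.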

[7] = Antioxidant activity assessed as hydroxyl radical scavenging activity at 50 uM/L after 2 hrs; procedure, shortened: as §2
[8] = Antioxidant activity assessed as hydroxyl radical scavenging activity at 100 uM/L after 2 hrs; procedure, shortened: as §2
[9] = Antioxidant activity assessed as hydroxyl radical scavenging activity at 150 uM/L after 2 hrs; procedure, shortened: as §2
[10] = Antioxidant activity assessed as hydroxyl radical scavenging activity at 200 uM/L after 2 hrs; procedure, shortened: as §2

SMILES	Activity [1] [%]	Activity [2] [%]	Activity [3] [%]	Activity [4] [%]	Activity [5] [%]	Activity [6] [%]	Activity [7] [%]	Activity [8] [%]	Activity [9] [%]	Activity [10] [%]
CC1=C2C(=O)Nc3ccccc3C2NC(=S)N1C (stereo not given)	4	8.2	14.1	17.9	26.2	56.3	69.4	77.2	82.3	88.2
CC1=C2C(=O)Nc3cccc(F)c3C2NC(=S)N1C (stereo not given)	3.3	8.6	12.4	17.4	25.4	70.6	78.8	80.2	81.5	83.3
CC1=C2C(=O)Nc3c(Cl)cccc3C2NC(=O)N1C (stereo not given)	3.1	5.4	10.2	16.2	17.4	66	77.3	82.9	87.3	89.2
CCN1C(=O)NC2C(=C1C)C(=O)Nc1ccccc12 (stereo not given)	3.4	4.8	6.7	9.1	10.5	58.1	70.9	81.1	86.5	89.1
CCN1C(=O)NC2C(=C1C)C(=O)Nc1cccc(F)c12 (stereo not given)	3	4.6	6	8.7	9.8	12.5	58.4	72.4	80.2	83.1
CC1=C2C(=O)Nc3cccc(Cl)c3C2NC(=O)N1C (stereo not given)	1.5	2.1	5	5.4	7.6	67.1	72.8	80.9	83.2	83.3
CC1=C2C(=O)Nc3cccc(Cl)c3C2NC(=S)N1C (stereo not given)	7.7	8.2	9.5	15.3	24.9	68	82.7	87.4	89.8	92.3
CC1=C2C(=O)Nc3ccccc3C2NC(=O)N1C (stereo not given)	2.5	6.6	9.1	9.8	12	58.4	71.8	80.8	83.7	89.7
CCN1C(=O)NC2C(=C1C)C(=O)Nc1c(Cl)cccc12 (stereo not given)	1.9	2.3	4.3	8.1	11.8	63.8	74.1	80.6	84.4	86.7
CC1=C2C(=O)Nc3cc(Cl)ccc3C2NC(=S)N1C (stereo not given)	9.5	11.2	17.8	23.8	30.6	68.7	76.5	87.5	88.5	90.2
